We go through 1 molecule from paper PMC9111543 (International Journal for Parasitology: Drugs and Drug …, 2022).

The nature of this data set: Cytotoxicity assay on MRC-5 fibroblasts. The class given is cell-based. The following applies: human, MRC-5SV2 cells. The procedure, abridged: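 MRC-5SV2 cells grown in MEM with L-glutamine, NaHCO3 and 5% hiFBS, seeded at 15,000 cells/well. Four-fold dilutions of test compound were added, with a highest in-test concentration of 64 μM. Cells were exposed for 72 h at 37 °C and 5% CO2, then incubated with resazurin for 4 h and read by fluorescence. CC50 was calculated from ≥2 independent experiments in duplicate.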

Regarding `CC[n+]1c(-c2ccccc2)c2cc(N/N=N/c3cccc(C(=N)N)c3)ccc2c2ccc(N)cc21` [isometamidium], the CC50 at 72 h turned out to be 22.7 µM. That is a double-digit micromolar value.
